ChEMBL document CHEMBL4706606, “Re-evaluating pretomanid analogues for Chagas disease: Hit-to-lead studies reveal both in vitro and in vivo trypanocidal efficacy” (Eur J Med Chem, 2020)
≈ marks a conversion by molar mass, not a printed value.

What was measured:
Trypanosoma cruzi [1] = experiment: Antitrypanosomal activity against Trypanosoma cruzi Tulahuen strain C2C4 amastigotes infected in rat L6 cells assessed as inhibition of parasite growth incubated for 96 hrs by chlorophenol red-fl-D-galactopyranoside based colorimetric analysis; format: functional, organism-based; details: for IC50: Tulahuen strain C2C4, L6, 96 h; for IC90: Tulahuen strain C2C4, L6, time 96 hrs
Outline: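 Tulahuen strain TcVI T. cruzi expressing β-galactosidase, grown in L6 rat skeletal myoblast host cells. IC50/IC90 growth inhibition. Each value is the mean of ≥2 independent determinations using fresh sample stock.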

L6 = experiment: Cytotoxicity against rat L6 cells assessed as reduction in cell viability incubated for 72 hrs by alamar blue assay; format: ADME, cell-based; details: L6, 72 h
[2] = Selectivity index, ratio of IC50 for cytotoxicity against rat L6 cells to IC50 for antitrypanosomal activity against Trypanosoma cruzi Tulahuen strain C2C4 amastigotes infected in rat L6 cells
[3] = Kinetic solubility of compound in water sonicated for 15 mins by HPLC analysis
[4] = Metabolic stability in CD-1 mouse liver microsomes assessed as parent compound remaining incubated for 1 hr; format: ADME, Microsome
Outline: (§1)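 Pooled human or CD-1 mouse liver microsomes at 0.4 mg/mL microsomal protein. Percent parent remaining after 1 h incubation.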

[5] = Metabolic stability in human liver microsomes assessed as parent compound remaining incubated for 1 hr; format: ADME, Microsome; details: read-out: Stabilty; outline: as §1
Trypanosoma cruzi [6] = experiment: Antitrypanosomal activity against Trypanosoma cruzi Tulahuen strain C2C4 amastigotes infected in […] cells assessed as reduction in parasite growth incubated for 48 hrs by chlorophenol red-fl-D-galactopyranoside based colorimetric analysis; format: functional, organism-based; details: for IC50: Tulahuen strain C2C4, NIH3T3, 48 h; for IC90: Tulahuen strain C2C4, NIH3T3, time 48 hrs
[7] = Cytotoxicity against rat 3T3 cells assessed as reduction in cell viability incubated for 72 hrs by alamar blue assay; format: ADME, cell-based; details: NIH3T3, 72 h
Trypanosoma cruzi [8] = experiment: Antitrypanosomal activity against Trypanosoma cruzi Tulahuen strain C2C4 amastigotes infected in […] cells assessed as reduction in parasite growth incubated for 48 hrs by chlorophenol red-fl-D-galactopyranoside based colorimetric analysis relative to control; format: functional
[9] = Inhibition of Trypanosoma cruzi Tulahuen C4 strain CYP51 expressed in Escherichia coli by fluorescence based assay
[10] = Selectivity index, ratio of IC50 for cytotoxicity against rat 3T3 cells to IC50 for antitrypanosomal activity against Trypanosoma cruzi Tulahuen strain C2C4 amastigotes infected in rat 3T3 cells; details: 3T3 cells

SMILES: O=[N+]([O-])c1cn2c(n1)OC(COc1ccc(-c3ccc(OC(F)(F)F)cc3)nn1)CC2 (stereo unspecified)
- IC50 (Trypanosoma cruzi [1]): 380 nM
- IC90 (Trypanosoma cruzi [1]): 960 nM
- IC50 (L6): 42000 nM
- selectivity ratio [2]: 111

SMILES: CC1(COc2ccc(OC(F)(F)F)cc2)CCn2cc([N+](=O)[O-])nc2S1(=O)=O (stereo unspecified)
- IC50 (Trypanosoma cruzi [1]): 700 nM
- IC90 (Trypanosoma cruzi [1]): 1600 nM
- IC50 (L6): > 100000 nM
- selectivity ratio [2]: > 143
- solubility kinetic at 0.25 h [3]: 1.1 µg/mL (≈ 2.61 µM)
- remaining at 1 h [4]: 76%
- remaining at 1 h [5]: 88%
- IC50 (Trypanosoma cruzi [6]): 1300 nM
- IC90 (Trypanosoma cruzi [6]): 3000 nM
- IC50 [7]: > 37000 nM
- %max (Trypanosoma cruzi [8]): 101%
- IC50 [9]: > 10000 nM
- selectivity ratio [10]: > 28

SMILES: CC1(COc2ccc(OC(F)(F)F)c(Cl)c2)CCn2cc([N+](=O)[O-])nc2O1 (stereo unspecified)
- IC50 (Trypanosoma cruzi [1]): 310 nM
- IC90 (Trypanosoma cruzi [1]): 6500 nM
- IC50 (L6): 53000 nM
- solubility kinetic at 0.25 h [3]: 0.5 µg/mL (≈ 1.23 µM)

SMILES: CC1(COc2ccc(OC(F)(F)F)cc2)Cn2nc([N+](=O)[O-])nc2O1 (stereo unspecified)
- IC50 (Trypanosoma cruzi [6]): 720 nM
- IC90 (Trypanosoma cruzi [6]): 2100 nM
- IC50 [7]: > 73000 nM
- %max (Trypanosoma cruzi [8]): 96%
- IC50 [9]: > 10000 nM
- selectivity ratio [10]: > 101

SMILES: O=[N+]([O-])c1cn2c(n1)OC(COc1cnc(-c3ccc(OC(F)(F)F)cc3)nc1)CC2 (stereo unspecified)
- IC50 (Trypanosoma cruzi [1]): 330 nM
- IC90 (Trypanosoma cruzi [1]): 960 nM
- IC50 (L6): 70000 nM
- selectivity ratio [2]: 212

SMILES: CC1(COc2ccc(OC(F)(F)F)cc2)CCn2cc([N+](=O)[O-])nc2[S+]1[O-] (stereo unspecified)
- IC50 (Trypanosoma cruzi [1]): 1600 nM
- IC90 (Trypanosoma cruzi [1]): 3700 nM
- IC50 (L6): 73000 nM
- selectivity ratio [2]: 46

SMILES: CC1(COc2ccc(OC(F)(F)F)cc2)CCn2cc([N+](=O)[O-])nc2S1 (stereo unspecified)
- IC50 (Trypanosoma cruzi [1]): 1100 nM
- IC90 (Trypanosoma cruzi [1]): 2600 nM
- IC50 (L6): > 100000 nM
- selectivity ratio [2]: > 91

SMILES: O=[N+]([O-])c1cn2c(n1)OCC(OCc1ccc(OCc3ccccc3)cc1)C2 (stereo unspecified)
- IC50 (Trypanosoma cruzi [1]): 1200 nM

SMILES: CC1(COc2ccc(OC(F)(F)F)cc2)Cn2cc([N+](=O)[O-])nc2O1 (racemic)
- IC50 (Trypanosoma cruzi [6]): 950 nM
- IC90 (Trypanosoma cruzi [6]): 2300 nM
- IC50 [7]: > 73000 nM
- %max (Trypanosoma cruzi [8]): 68%
- IC50 [9]: > 10000 nM

SMILES: CC1(COc2ccc(OC(F)(F)F)cc2Cl)CCn2cc([N+](=O)[O-])nc2O1 (stereo unspecified)
- IC50 (Trypanosoma cruzi [1]): 460 nM
- IC90 (Trypanosoma cruzi [1]): 1300 nM
- IC50 (L6): > 100000 nM
- solubility kinetic at 0.25 h [3]: 0.61 µg/mL (≈ 1.5 µM)

SMILES: O=[N+]([O-])c1cn2c(n1)OC(COc1ncc(-c3ccc(OC(F)(F)F)cc3)cn1)CC2 (stereo unspecified)
- IC50 (Trypanosoma cruzi [1]): 53 nM
- IC90 (Trypanosoma cruzi [1]): 330 nM
- IC50 (L6): 19000 nM
- selectivity ratio [2]: 358

SMILES: CSc1cnc2n1CC(C)(COc1ccc(OC(F)(F)F)cc1)O2 (stereo unspecified)
- IC50 (Trypanosoma cruzi [6]): 2000 nM
- IC90 (Trypanosoma cruzi [6]): 16000 nM
- IC50 [7]: > 73000 nM
- %max (Trypanosoma cruzi [8]): 93%
- IC50 [9]: > 10000 nM
- selectivity ratio [10]: > 37

SMILES: O=[N+]([O-])c1cn2c(n1)OC[C@H](OCC#Cc1ccc(OC(F)(F)F)cc1)C2
- IC50 (Trypanosoma cruzi [6]): 190 nM
- IC90 (Trypanosoma cruzi [6]): 440 nM
- IC50 [7]: > 37000 nM
- %max (Trypanosoma cruzi [8]): 99%
- IC50 [9]: > 10000 nM
- selectivity ratio [10]: > 195

SMILES: CC1(COc2ccc(OC(F)(F)F)c(F)c2)CCn2cc([N+](=O)[O-])nc2O1 (stereo unspecified)
- IC50 (Trypanosoma cruzi [1]): 560 nM
- IC90 (Trypanosoma cruzi [1]): 1900 nM
- IC50 (L6): 68000 nM
- solubility kinetic at 0.25 h [3]: 0.95 µg/mL (≈ 2.43 µM)

SMILES: O=[N+]([O-])c1cn2c(n1)OC(COc1ccc(-c3ccc(OC(F)(F)F)cc3)cn1)CC2 (stereo unspecified)
- IC50 (Trypanosoma cruzi [1]): 40 nM
- IC90 (Trypanosoma cruzi [1]): 180 nM
- IC50 (L6): > 100000 nM
- selectivity ratio [2]: > 2500

SMILES: CC1(COc2ccc(OC(F)(F)F)cc2)CCn2nc([N+](=O)[O-])nc2O1 (stereo unspecified)
- solubility kinetic at 0.25 h [3]: 9.5 µg/mL (≈ 25.4 µM)
- remaining at 1 h [4]: 92%
- remaining at 1 h [5]: 91%
- IC50 (Trypanosoma cruzi [6]): 220 nM
- IC90 (Trypanosoma cruzi [6]): 850 nM
- IC50 [7]: > 37000 nM
- %max (Trypanosoma cruzi [8]): 96%
- IC50 [9]: > 10000 nM
- selectivity ratio [10]: > 168

SMILES: O=[N+]([O-])c1cn2c(n1)OC[C@H](OCc1ccc(-c3ccccc3)cc1)C2
- IC50 (Trypanosoma cruzi [1]): 2700 nM

SMILES: O=[N+]([O-])c1cn2c(n1)OC[C@@H](OCc1ccc(-c3ccccc3)cc1)C2
- IC50 (Trypanosoma cruzi [1]): 60000 nM

SMILES: O=[N+]([O-])c1cn2c(n1)OC(COc1ccc(-c3ccc(F)cc3)nc1)CC2 (racemic)
- IC50 (Trypanosoma cruzi [1]): 170 nM
- IC90 (Trypanosoma cruzi [1]): 560 nM

SMILES: O=[N+]([O-])c1cn2c(n1)OC[C@H](OCc1ccc(-c3ccc(C(F)(F)F)cc3Cl)cc1)C2
- IC50 (Trypanosoma cruzi [1]): 250 nM
- IC90 (Trypanosoma cruzi [1]): 710 nM
- IC50 (L6): 29000 nM
- selectivity ratio [2]: 116
- solubility kinetic at 0.25 h [3]: < 0.1 µg/mL
- remaining at 1 h [4]: 83%
- remaining at 1 h [5]: 76%
- IC50 (Trypanosoma cruzi [6]): 280 nM
- IC90 (Trypanosoma cruzi [6]): 410 nM
- IC50 [7]: > 37000 nM
- %max (Trypanosoma cruzi [8]): 100%
- IC50 [9]: 7600 nM
- selectivity ratio [10]: > 132

SMILES: O=[N+]([O-])c1cn2c(n1)OC(COc1ccc(-c3ccc(F)nc3)cc1)CC2 (stereo unspecified)
- IC50 (Trypanosoma cruzi [1]): 18 nM
- IC90 (Trypanosoma cruzi [1]): 44 nM
- IC50 (L6): > 100000 nM
- selectivity ratio [2]: > 5560
- IC50 (Trypanosoma cruzi [6]): 74 nM
- IC90 (Trypanosoma cruzi [6]): 330 nM
- IC50 [7]: > 37000 nM
- %max (Trypanosoma cruzi [8]): 98%
- IC50 [9]: > 10000 nM
- selectivity ratio [10]: > 500

SMILES: O=[N+]([O-])c1cn2c(n1)SCC(OCc1ccc(OCc3ccccc3)cc1)C2 (stereo unspecified)
- IC50 (Trypanosoma cruzi [1]): 900 nM

SMILES: O=[N+]([O-])c1cn2c(n1)OC[C@@H](OCc1ccc(-c3ccc(OC(F)(F)F)cc3Cl)cc1)C2
- IC50 (Trypanosoma cruzi [1]): 5700 nM
- IC90 (Trypanosoma cruzi [1]): > 10000 nM
- IC50 (L6): 19000 nM
- selectivity ratio [2]: 3.3

SMILES: O=[N+]([O-])c1cn2c(n1)OC[C@H](OCc1ccc(-c3ccc(OC(F)(F)F)cc3Cl)cc1)C2
- IC50 (Trypanosoma cruzi [1]): 240 nM
- IC90 (Trypanosoma cruzi [1]): 1100 nM
- IC50 (L6): 25000 nM
- selectivity ratio [2]: 104
- solubility kinetic at 0.25 h [3]: < 0.1 µg/mL
- remaining at 1 h [4]: 76%
- remaining at 1 h [5]: 85%
- IC50 (Trypanosoma cruzi [6]): 570 nM
- IC90 (Trypanosoma cruzi [6]): 1000 nM
- IC50 [7]: > 37000 nM
- %max (Trypanosoma cruzi [8]): 99%
- IC50 [9]: > 10000 nM
- selectivity ratio [10]: > 65

SMILES: O=[N+]([O-])c1cn2c(n1)OC[C@H](OCc1ccc(-c3ccc(OC(F)(F)F)cc3)cn1)C2
- IC50 (Trypanosoma cruzi [1]): 49 nM
- IC90 (Trypanosoma cruzi [1]): 310 nM
- IC50 (L6): 51000 nM
- IC50 (Trypanosoma cruzi [6]): 390 nM
- IC90 (Trypanosoma cruzi [6]): 2600 nM
- IC50 [7]: > 73000 nM
- %max (Trypanosoma cruzi [8]): 80%
- IC50 [9]: > 10000 nM

SMILES: CC1(COc2ccc(OC(F)(F)F)cc2)Cn2ccnc2O1 (stereo unspecified)
- IC50 (Trypanosoma cruzi [6]): 4700 nM
- IC90 (Trypanosoma cruzi [6]): 10000 nM
- IC50 [7]: > 73000 nM
- %max (Trypanosoma cruzi [8]): 80%
- IC50 [9]: 160 nM
- selectivity ratio [10]: > 16

SMILES: O=[N+]([O-])c1cn2c(n1)OC(COc1cnc(-c3ccc(OC(F)(F)F)cc3)cn1)CC2 (stereo unspecified)
- IC50 (Trypanosoma cruzi [1]): 210 nM
- IC90 (Trypanosoma cruzi [1]): 6700 nM
- IC50 (L6): > 100000 nM
- selectivity ratio [2]: > 476

SMILES: O=[N+]([O-])c1cn2c(n1)OC(COc1ccc(-c3ccc(OC(F)(F)F)cc3)nc1)CC2 (stereo unspecified)
- %max (Trypanosoma cruzi [8]): 100%

SMILES: CC1(COc2ccc(OC(F)(F)F)cc2)Cn2c(Br)cnc2O1 (stereo unspecified)
- IC50 (Trypanosoma cruzi [6]): 1700 nM
- IC90 (Trypanosoma cruzi [6]): 4100 nM
- IC50 [7]: > 73000 nM
- %max (Trypanosoma cruzi [8]): 87%
- IC50 [9]: 530 nM
- selectivity ratio [10]: > 43

SMILES: O=[N+]([O-])c1cn2c(n1)OC[C@@H](OCc1ccc(-c3ccc(C(F)(F)F)cc3Cl)cn1)C2
- IC50 (Trypanosoma cruzi [1]): 4800 nM
- IC90 (Trypanosoma cruzi [1]): > 10000 nM
- IC50 (L6): 57000 nM
- selectivity ratio [2]: 12
